Measured values reported in ChEMBL document CHEMBL4811305, “Development of potent and selective Cathepsin C inhibitors free of aortic binding liability by application of a conformational restriction strategy” (Bioorg Med Chem Lett, 2021).

Experiments:
Dipeptidyl peptidase 1 [1] = target: T1, Dipeptidyl peptidase 1 (Homo sapiens, UniProt P53634); test: Inhibition of human cathepsin C at 1 uM relative to control
Dipeptidyl peptidase 1 [2] = target: T1, Dipeptidyl peptidase 1; test: Inhibition of human cathepsin C at 10 uM relative to control
Dipeptidyl peptidase 1 [3] = target: T1, Dipeptidyl peptidase 1; test: Inhibition of human cathepsin C
Summary of the method: (§1)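 Values are means of two independent experiments, each run in duplicate.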

Dipeptidyl peptidase 1 [4] = target: T1, Dipeptidyl peptidase 1; test: Inhibition of cellular cathepsin C (unknown origin); summary of the method: as §1
[5] = Aldehyde reactivity of the compound in 0.1M phosphate buffer assessed as compound remaining at pH 7.4 measured after 15 hrs in presence of propionaldehyde by HPLC-UV analysis; format: ADME; conditions: phosphate buffer with propionaldehyde, read-out: Stabilty
Summary of the method: (§2)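 Each compound was spiked in bulk into propionaldehyde dissolved in 0.1 M phosphate buffer, pH 7.4. Aliquots were taken at intervals and analysed by HPLC-UV to give percent parent remaining, with incubations lasting up to 15 h. Half-life was calculated from the disappearance of parent. Where no analyte remained at 15 h, only the 2 h data were used. Adduct identity was confirmed as molecular ion +40 amu. This was a single experiment (n = 1).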

[6] = Half life of the compound in 0.1M phosphate buffer at pH 7.4 by HPLC-UV analysis; format: physicochemical; summary of the method: as §2
[7] = Aldehyde reactivity of the compound in 0.1M phosphate buffer assessed as compound remaining at pH 7.4 measured after 2 hrs in presence of propionaldehyde by HPLC-UV analysis; format: ADME; conditions: phosphate buffer with propionaldehyde, read-out: Stabilty; summary of the method: as §2
Homo sapiens [8] = species on record: Homo sapiens; test: Selectivity for human cathepsin C over cathepsin K (unknown origin)
[9] = Metabolic stability in human liver microsomes assessed as compound remaining measured after 60 mins; format: ADME, Microsome; conditions: read-out: Stabilty
Summary of the method: (§3)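 The readout was percent of parent remaining after 60 min incubation with liver microsomal preparations. Values are the mean of three replicates ± SD.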

[10] = Metabolic stability in rat liver microsomes assessed as compound remaining measured after 60 mins; format: ADME, Microsome; conditions: read-out: Stabilty; summary of the method: as §3
[11] = Metabolic stability in mouse liver microsomes assessed as compound remaining measured after 60 mins; format: ADME, Microsome; conditions: read-out: Stabilty; summary of the method: as §3
CYP1A2 [12] = target: T2, CYP1A2 (Homo sapiens, UniProt P05177); test: Inhibition of CYP1A2 (unknown origin) at 1 uM relative to control; format: ADME
T2 sequence (P05177 whole entry): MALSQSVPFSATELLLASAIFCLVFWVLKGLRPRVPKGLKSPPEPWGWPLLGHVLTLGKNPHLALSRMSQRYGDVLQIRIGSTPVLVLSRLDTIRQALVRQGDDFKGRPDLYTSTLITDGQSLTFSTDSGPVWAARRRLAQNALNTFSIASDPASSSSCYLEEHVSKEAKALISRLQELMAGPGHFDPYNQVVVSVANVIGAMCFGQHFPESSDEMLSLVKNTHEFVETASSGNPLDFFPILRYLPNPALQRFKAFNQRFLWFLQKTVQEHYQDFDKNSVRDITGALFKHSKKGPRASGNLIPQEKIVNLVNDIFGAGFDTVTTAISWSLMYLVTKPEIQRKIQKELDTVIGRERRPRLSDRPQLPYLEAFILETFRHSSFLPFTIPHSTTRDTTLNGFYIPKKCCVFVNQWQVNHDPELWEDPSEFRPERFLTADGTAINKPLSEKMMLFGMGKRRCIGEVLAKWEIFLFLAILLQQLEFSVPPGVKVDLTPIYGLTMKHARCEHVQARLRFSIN

CYP1A2 [13] = target: T2, CYP1A2; test: Inhibition of CYP1A2 (unknown origin) at 10 uM relative to control; format: ADME
CYP2D6 [14] = target: T3, CYP2D6 (Homo sapiens, UniProt P10635); test: Inhibition of CYP2D6 (unknown origin) at 1 uM relative to control; format: ADME
T3 sequence (P10635 whole entry): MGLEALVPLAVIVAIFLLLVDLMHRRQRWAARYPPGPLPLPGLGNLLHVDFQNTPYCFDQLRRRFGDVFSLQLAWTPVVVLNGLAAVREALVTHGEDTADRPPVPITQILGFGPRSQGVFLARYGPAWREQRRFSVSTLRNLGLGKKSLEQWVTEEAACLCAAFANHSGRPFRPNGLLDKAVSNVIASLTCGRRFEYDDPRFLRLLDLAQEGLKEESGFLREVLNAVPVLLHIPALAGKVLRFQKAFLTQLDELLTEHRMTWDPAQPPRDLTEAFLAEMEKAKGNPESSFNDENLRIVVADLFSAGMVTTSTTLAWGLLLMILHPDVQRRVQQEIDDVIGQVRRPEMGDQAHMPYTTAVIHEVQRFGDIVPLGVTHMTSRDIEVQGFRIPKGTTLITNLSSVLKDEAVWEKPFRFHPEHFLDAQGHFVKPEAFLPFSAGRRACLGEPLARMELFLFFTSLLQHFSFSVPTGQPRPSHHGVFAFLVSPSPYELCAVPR

CYP2D6 [15] = target: T3, CYP2D6; test: Inhibition of CYP2D6 (unknown origin) at 10 uM relative to control; format: ADME
CYP3A4 [16] = target: T4, CYP3A4 (Homo sapiens, UniProt P08684); test: Inhibition of CYP3A4 (unknown origin) at 1 uM relative to control; format: ADME
T4 sequence (P08684 whole entry): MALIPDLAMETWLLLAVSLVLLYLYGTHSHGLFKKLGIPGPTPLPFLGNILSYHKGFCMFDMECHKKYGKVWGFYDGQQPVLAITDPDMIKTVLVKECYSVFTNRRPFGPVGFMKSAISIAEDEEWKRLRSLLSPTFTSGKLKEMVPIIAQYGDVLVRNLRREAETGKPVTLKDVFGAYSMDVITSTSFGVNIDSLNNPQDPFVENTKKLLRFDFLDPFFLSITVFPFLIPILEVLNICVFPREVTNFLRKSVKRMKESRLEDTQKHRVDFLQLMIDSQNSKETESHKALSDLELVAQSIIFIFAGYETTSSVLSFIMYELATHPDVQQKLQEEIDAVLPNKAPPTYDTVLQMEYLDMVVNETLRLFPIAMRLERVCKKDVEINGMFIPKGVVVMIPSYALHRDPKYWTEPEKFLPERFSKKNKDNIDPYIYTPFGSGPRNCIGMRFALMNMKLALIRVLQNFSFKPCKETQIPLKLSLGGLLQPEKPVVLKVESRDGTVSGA

CYP3A4 [17] = target: T4, CYP3A4; test: Inhibition of CYP3A4 (unknown origin) at 10 uM relative to control; format: ADME
CYP2C9 [18] = target: T5, CYP2C9 (Homo sapiens, UniProt P11712); test: Inhibition of CYP2C9 (unknown origin) at 1 uM relative to control; format: ADME
T5 sequence (P11712 whole entry): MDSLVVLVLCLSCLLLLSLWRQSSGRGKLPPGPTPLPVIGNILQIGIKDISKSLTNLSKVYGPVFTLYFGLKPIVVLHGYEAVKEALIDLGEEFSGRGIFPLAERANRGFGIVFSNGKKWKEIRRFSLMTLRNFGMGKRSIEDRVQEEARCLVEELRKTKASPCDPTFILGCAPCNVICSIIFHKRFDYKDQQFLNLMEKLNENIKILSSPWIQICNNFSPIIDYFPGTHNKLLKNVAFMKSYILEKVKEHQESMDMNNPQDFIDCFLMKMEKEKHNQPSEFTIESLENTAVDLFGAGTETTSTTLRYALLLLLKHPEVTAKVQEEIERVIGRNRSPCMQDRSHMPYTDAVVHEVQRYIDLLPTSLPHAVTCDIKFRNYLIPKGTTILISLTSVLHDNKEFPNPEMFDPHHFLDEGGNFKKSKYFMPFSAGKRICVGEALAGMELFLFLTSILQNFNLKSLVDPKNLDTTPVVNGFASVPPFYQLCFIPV

CYP2C9 [19] = target: T5, CYP2C9; test: Inhibition of CYP2C9 (unknown origin) at 10 uM relative to control; format: ADME
CYP2C19 [20] = target: T6, CYP2C19 (Homo sapiens, UniProt P33261); test: Inhibition of CYP2C19 (unknown origin) at 1 uM relative to control; format: ADME
T6 sequence (P33261 whole entry): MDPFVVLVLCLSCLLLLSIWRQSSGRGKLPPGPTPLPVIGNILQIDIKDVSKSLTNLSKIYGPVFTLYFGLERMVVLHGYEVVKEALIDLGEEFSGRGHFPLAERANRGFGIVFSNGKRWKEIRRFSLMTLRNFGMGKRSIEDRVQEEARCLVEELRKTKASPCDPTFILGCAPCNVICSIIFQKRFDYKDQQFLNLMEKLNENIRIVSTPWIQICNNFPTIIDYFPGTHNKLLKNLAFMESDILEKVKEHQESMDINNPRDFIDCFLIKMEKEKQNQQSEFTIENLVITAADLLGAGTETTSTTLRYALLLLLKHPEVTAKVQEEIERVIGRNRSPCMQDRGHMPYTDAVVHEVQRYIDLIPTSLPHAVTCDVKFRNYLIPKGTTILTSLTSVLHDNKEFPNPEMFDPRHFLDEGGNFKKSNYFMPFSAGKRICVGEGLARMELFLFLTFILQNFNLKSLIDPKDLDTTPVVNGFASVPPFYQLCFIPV

CYP2C19 [21] = target: T6, CYP2C19; test: Inhibition of CYP2C19 (unknown origin) at 10 uM relative to control; format: ADME
CYP2C8 [22] = target: T7, CYP2C8 (Homo sapiens, UniProt P10632); test: Inhibition of CYP2C8 (unknown origin) at 1 uM relative to control; format: ADME
T7 sequence (P10632 whole entry): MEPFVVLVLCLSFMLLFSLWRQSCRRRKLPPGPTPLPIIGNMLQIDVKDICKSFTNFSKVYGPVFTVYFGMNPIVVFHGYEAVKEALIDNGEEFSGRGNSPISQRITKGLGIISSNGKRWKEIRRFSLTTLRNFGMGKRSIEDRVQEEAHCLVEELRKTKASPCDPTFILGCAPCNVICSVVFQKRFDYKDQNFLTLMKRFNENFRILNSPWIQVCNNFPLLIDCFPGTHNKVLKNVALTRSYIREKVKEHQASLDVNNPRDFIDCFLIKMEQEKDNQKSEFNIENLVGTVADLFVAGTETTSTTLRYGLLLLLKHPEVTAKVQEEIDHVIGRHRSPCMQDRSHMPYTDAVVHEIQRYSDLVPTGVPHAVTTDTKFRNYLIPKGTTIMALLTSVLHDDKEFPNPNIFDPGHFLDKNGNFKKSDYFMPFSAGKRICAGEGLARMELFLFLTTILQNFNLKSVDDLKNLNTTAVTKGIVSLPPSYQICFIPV

CYP2C8 [23] = target: T7, CYP2C8; test: Inhibition of CYP2C8 (unknown origin) at 10 uM relative to control; format: ADME
Homo sapiens [24] = species on record: Homo sapiens; test: Selectivity for human cathepsin C over cathepsin L (unknown origin)
Homo sapiens [25] = species on record: Homo sapiens; test: Selectivity for human cathepsin C over cathepsin S (unknown origin)
Homo sapiens [26] = species on record: Homo sapiens; test: Selectivity for human cathepsin C over cathepsin B (unknown origin)
[27] = Stability of the compound in human plasma; format: ADME, cell-free
[28] = Stability of the compound in mouse plasma; format: ADME, cell-free
[29] = Stability of the compound in rat plasma; format: ADME, cell-free
[30] = Aldehyde reactivity of the compound in 0.1M phosphate buffer assessed as compound remaining at pH 7.4 measured after 1 hr in presence of propionaldehyde by HPLC-UV analysis; format: ADME; conditions: phosphate buffer with propionaldehyde, read-out: Stabilty; summary of the method: as §2

T1 sequence (P53634 25-134 limits assumed): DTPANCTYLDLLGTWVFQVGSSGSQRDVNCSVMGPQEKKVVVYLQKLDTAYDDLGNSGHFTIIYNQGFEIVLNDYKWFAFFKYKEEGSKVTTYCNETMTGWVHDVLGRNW
T1 sequence (P53634 231-394 limits assumed): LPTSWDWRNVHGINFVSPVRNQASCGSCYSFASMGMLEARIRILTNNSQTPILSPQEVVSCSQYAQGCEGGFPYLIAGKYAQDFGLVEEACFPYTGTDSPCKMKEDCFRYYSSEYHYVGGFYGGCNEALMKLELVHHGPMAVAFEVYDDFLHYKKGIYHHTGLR
T1 sequence (P53634 395-463 limits assumed): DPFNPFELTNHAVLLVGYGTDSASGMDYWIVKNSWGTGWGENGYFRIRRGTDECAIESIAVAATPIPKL

N#Cc1ccc(-c2ccc(C[C@@H](C#N)NC(=O)[C@@H]3COCCN3)cc2)cc1
inhibition (Dipeptidyl peptidase 1 [1]): 75.5%
inhibition (Dipeptidyl peptidase 1 [2]): 96.3%
IC50 (Dipeptidyl peptidase 1 [3]): 308 nM
IC50 (Dipeptidyl peptidase 1 [4]): 9720 nM
remaining at 15 h [5]: 48%
half-life [6]: 15.8 h

N#Cc1ccc(-c2ccc(C[C@@H](C#N)NC(=O)[C@H]3CN4CCC[C@H]4CN3)cc2)cc1
inhibition (Dipeptidyl peptidase 1 [1]): 68.3%
inhibition (Dipeptidyl peptidase 1 [2]): 95%
IC50 (Dipeptidyl peptidase 1 [3]): 394 nM

Cn1c(=O)oc2ccc(-c3ccc(C[C@@H](C#N)NC(=O)[C@@H]4CNCCCO4)cc3)cc21 [BRENSOCATIB]
remaining at 15 h [5]: 95%
half-life [6]: > 15 h

N#Cc1ccc(-c2ccc(C[C@@H](C#N)NC(=O)[C@@H]3CN4CCC[C@H]4CN3)cc2)cc1
inhibition (Dipeptidyl peptidase 1 [1]): 1.2%
inhibition (Dipeptidyl peptidase 1 [2]): 0%

N#Cc1ccc(-c2ccc(C[C@@H](C#N)NC(=O)[C@@H]3CC4CCCC[C@@H]4N3)cc2)cc1 (single isomer, unassigned)
inhibition (Dipeptidyl peptidase 1 [1]): 88.7%
inhibition (Dipeptidyl peptidase 1 [2]): 99%
IC50 (Dipeptidyl peptidase 1 [3]): 154 nM
IC50 (Dipeptidyl peptidase 1 [4]): 1720 nM

N#Cc1ccc(-c2ccc(C[C@@H](C#N)NC(=O)[C@H]3CN4CCC[C@@H]4CN3)cc2)cc1
inhibition (Dipeptidyl peptidase 1 [1]): 1.11%
inhibition (Dipeptidyl peptidase 1 [2]): 1.11%

N#Cc1ccc(-c2ccc(C[C@@H](C#N)NC(=O)[C@@H]3CC4(CCC4)CN3)cc2)cc1
inhibition (Dipeptidyl peptidase 1 [1]): 97.2%
inhibition (Dipeptidyl peptidase 1 [2]): 98.2%
IC50 (Dipeptidyl peptidase 1 [3]): 27.8 nM
IC50 (Dipeptidyl peptidase 1 [4]): 150 nM

N#Cc1ccc(-c2ccc(C[C@@H](C#N)NC(=O)[C@@H](N)C34CC5CC(CC(O)(C5)C3)C4)cc2)cc1
inhibition (Dipeptidyl peptidase 1 [1]): 3.29%
inhibition (Dipeptidyl peptidase 1 [2]): 2.19%

N#Cc1ccc(-c2ccc(C[C@@H](C#N)NC(=O)[C@H]3COCCN3)cc2)cc1
inhibition (Dipeptidyl peptidase 1 [1]): 2.2%
inhibition (Dipeptidyl peptidase 1 [2]): 14.2%

N#Cc1ccc(-c2ccc(C[C@@H](C#N)NC(=O)[C@@H]3CCCN3)cc2)cc1
inhibition (Dipeptidyl peptidase 1 [1]): 91.5%
inhibition (Dipeptidyl peptidase 1 [2]): 99.1%
IC50 (Dipeptidyl peptidase 1 [3]): 91.5 nM
remaining at 2 h [7]: 8.5%
half-life [6]: 0.56 h

N#Cc1ccc(-c2ccc(C[C@@H](C#N)NC(=O)[C@@H]3CC4(CC4)CN3)cc2)cc1
inhibition (Dipeptidyl peptidase 1 [1]): 92.4%
inhibition (Dipeptidyl peptidase 1 [2]): 99.5%
IC50 (Dipeptidyl peptidase 1 [3]): 77.6 nM

N#Cc1ccc(-c2ccc(C[C@@H](C#N)NC(=O)[C@@H]3C[C@@H]4CCC[C@@H]4N3)cc2)cc1
inhibition (Dipeptidyl peptidase 1 [1]): 99.2%
inhibition (Dipeptidyl peptidase 1 [2]): 100%
IC50 (Dipeptidyl peptidase 1 [3]): 9.27 nM
IC50 (Dipeptidyl peptidase 1 [4]): 699 nM
Selectivity ratio (Homo sapiens [8]): 93
remaining at 15 h [5]: 97%
half-life [6]: > 15 h
remaining at 1 h [9]: 1%
remaining at 1 h [10]: 3%
remaining at 1 h [11]: 6%
inhibition at 1 µM (CYP1A2 [12]): 15.2%
inhibition at 10 µM (CYP1A2 [13]): 43.7%
inhibition at 1 µM (CYP2D6 [14]): 69.7%
inhibition at 10 µM (CYP2D6 [15]): 88.3%
inhibition at 1 µM (CYP3A4 [16]): 2.2%
inhibition at 10 µM (CYP3A4 [17]): 33.8%
inhibition at 1 µM (CYP2C9 [18]): 12%
inhibition at 10 µM (CYP2C9 [19]): 32.4%
inhibition at 1 µM (CYP2C19 [20]): 17.1%
inhibition at 10 µM (CYP2C19 [21]): 38.4%
inhibition at 1 µM (CYP2C8 [22]): 11.8%
inhibition at 10 µM (CYP2C8 [23]): 40.1%
Selectivity ratio (Homo sapiens [24]): 10800
Selectivity ratio (Homo sapiens [25]): 4400
Selectivity ratio (Homo sapiens [26]): 2260
Stabilty [27]: Stable
Stabilty [28]: Stable
Stabilty [29]: Stable

N#Cc1ccc(-c2ccc(C[C@@H](C#N)NC(=O)[C@@H]3CN4CCC[C@@H]4CN3)cc2)cc1
inhibition (Dipeptidyl peptidase 1 [1]): 4.63%
inhibition (Dipeptidyl peptidase 1 [2]): 22.8%

N#Cc1ccc(-c2ccc(C[C@@H](C#N)NC(=O)[C@@H]3C[C@H]4CCC[C@@H]4N3)cc2)cc1
inhibition (Dipeptidyl peptidase 1 [1]): 6.55%
inhibition (Dipeptidyl peptidase 1 [2]): 50.1%
remaining at 15 h [5]: 100%

N#Cc1ccc(-c2ccc(C[C@@H](C#N)NC(=O)C3(N)CCOCC3)cc2)cc1
inhibition (Dipeptidyl peptidase 1 [1]): 99.2%
inhibition (Dipeptidyl peptidase 1 [2]): 99.9%
remaining at 1 h [30]: 15%
half-life [6]: 0.36 h

N#Cc1ccc(-c2ccc(C[C@@H](C#N)NC(=O)[C@@H]3CC4(CCCCC4)CN3)cc2)cc1
inhibition (Dipeptidyl peptidase 1 [1]): 84.3%
inhibition (Dipeptidyl peptidase 1 [2]): 99.3%
IC50 (Dipeptidyl peptidase 1 [3]): 228 nM

N#Cc1ccc(-c2ccc(C[C@@H](C#N)NC(=O)[C@@H]3C[C@@H]4C[C@@H]4N3)cc2)cc1
inhibition (Dipeptidyl peptidase 1 [1]): 83.9%
inhibition (Dipeptidyl peptidase 1 [2]): 97.9%
IC50 (Dipeptidyl peptidase 1 [3]): 223 nM

N#Cc1ccc(-c2ccc(C[C@@H](C#N)NC(=O)[C@@H]3C[C@H]4CCC[C@H]4N3)cc2)cc1
inhibition (Dipeptidyl peptidase 1 [1]): 85.6%
inhibition (Dipeptidyl peptidase 1 [2]): 98.2%
IC50 (Dipeptidyl peptidase 1 [3]): 77.7 nM
IC50 (Dipeptidyl peptidase 1 [4]): 79.1 nM
remaining at 15 h [5]: 7%
half-life [6]: 5.3 h

N#Cc1ccc(-c2ccc(C[C@@H](C#N)NC(=O)[C@@H]3CC4(CCCC4)CN3)cc2)cc1
inhibition (Dipeptidyl peptidase 1 [1]): 99%
inhibition (Dipeptidyl peptidase 1 [2]): 99.7%
IC50 (Dipeptidyl peptidase 1 [3]): 10.2 nM
IC50 (Dipeptidyl peptidase 1 [4]): 69 nM
remaining at 15 h [5]: 0%
half-life [6]: 0.56 h
